The results in this text go back to ChEMBL document CHEMBL4371078, “N-Naphthoyl-substituted indole thio-barbituric acid analogs inhibit the helicase activity of the hepatitis C virus NS3” (Bioorg Med Chem Lett, 2019).

pIC50, pKd: −log10 of the molar value. The source made the active and inactive calls. The rule behind the calls is not given here.

Assay [1] concerns Hepatitis C virus subtype 1b. Kind of assay: Inhibition of polyU RNA-stimulated recombinant full length HCV genotype 1b NS3 ATPase activity assessed as Kcat for substrate at 25 uM in presence of 5 mM ATP measured for 1 min by pyruvate kinase/ lactate dehydrogenase enzyme coupled spectrophotometric method (reference value: 68 /s).
Assay [2] relates to Hepatitis C virus subtype 1b. Kind of assay: Inhibition of polyU RNA-stimulated recombinant full length HCV genotype 1b NS3 ATPase activity assessed as Km for substrate at 25 uM in presence of 5 mM ATP measured for 1 min by pyruvate kinase/ lactate dehydrogenase enzyme coupled spectrophotometric method (reference value: 0.41 mM).
Assay [3] deals with Hepatitis C virus subtype 1b. Description: Inhibition of recombinant full length HCV genotype 1b NS3 helicase activity assessed as reduction in 5'-FAM labeled dsDNA substrate unwinding at 30 uM preincubated for 10 mins followed by MgCl2/ATP addition and measured after 30 mins by real-time fluorescence assay. The gist of the method:
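96-well real-time unwinding of a fluorescently labelled duplex DNA by full-length recombinant NS3 with saturating ATP and Mg2+. Read-out was the increase in FAM fluorescence. Compounds were tested at 30 µM in 5% DMSO. Unwinding rates were normalized to DMSO controls. Values are the mean ± standard deviation of triplicate measurements.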

The nature of assay [4]: (§1) Inhibition of recombinant full length HCV genotype 1b NS3 helicase activity assessed as reduction in 5'-FAM labeled dsDNA substrate unwinding preincubated for 10 mins followed by MgCl2/ATP addition and measured after 30 mins by real-time fluorescence assay. More on the design: species or system Hepatitis C virus subtype 1b. The gist of the method: (§2)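 Real-time plate unwinding of a FAM-labelled duplex DNA by full-length recombinant NS3 with saturating ATP and Mg2+, read as the fluorescence increase. Compounds were dosed over a range to derive an IC50.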

Assay [5] concerns Hepatitis C virus subtype 1b. The description is as §1. The gist of the method: as §2
Assay [6] deals with Hepatitis C virus subtype 1b. Description: Inhibition of recombinant full length HCV genotype 1b NS3 helicase activity assessed as reduction in radiolabeled dsDNA substrate unwinding by measuring unwinding rate constant at 25 uM preincubated for 5 mins followed by MgCl2/ATP addition and measured up to 50 mins by PAGE based phosphor imaging analysis (reference value: 0.039 +/- 0.002 /min). The gist of the method:
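Gel-based unwinding of 2 nM radiolabelled duplex DNA by 100 nM recombinant NS3 with excess ATP. Compound was present at 25 µM. Unwound fraction was quantified at time points and fit to a single exponential for the rate constant. Triplicate experiments were averaged.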

Assay [7] concerns Hepatitis C virus subtype 1b. Kind of assay: Inhibition of recombinant full length HCV genotype 1b NS3 helicase activity assessed as reduction in radiolabeled 38 bp dsRNA substrate unwinding by measuring unwinding rate constant at 25 uM preincubated for 20 mins followed by MgCl2/ATP addition and measured up to 4 mins by PAGE based phosphor imaging analysis (reference value: 1.84 +/- 0.19 /min). The gist of the method: (§3)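 Polyacrylamide gel unwinding of a radiolabelled 38 bp duplex RNA by recombinant NS3 with compound at 25 µM. Radioactivity at time points from triplicate experiments was averaged and fit to a single exponential to give rate constants.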

In assay [8] the test system is Hepatitis C virus subtype 1b. Kind of assay: Inhibition of recombinant full length HCV genotype 1b NS3 helicase activity assessed as reduction in radiolabeled 38 bp dsRNA substrate unwinding t 25 uM preincubated for 20 mins followed by MgCl2/ATP addition and measured up to 4 mins by PAGE based phosphor imaging analysis relative to control. The gist of the method: as §3

Assay [9] in a line: Inhibition of recombinant full length HCV genotype 1b NS3 interaction with 3'-FAM labeled ssDNA assessed as Kd for NS3-ssDNA complex at 25 uM by fluorescence polarization assay (reference value: 3.3 +/- 0.2 nM). Further details: species or system Hepatitis C virus subtype 1b. Background: Fluorescence polarisation rises when a labelled molecule tumbles more slowly, as on binding a larger partner.

The test system of assay [10] is Hepacivirus hominis. Description: Inhibition of HCV NS3/4A protease activity at 25 uM using Ac-Asp-Glu-Asp-EDANS-Glu-Glu-Abu-L-Lactoyl-Ser-Lys DABCYL-NH2 as substrate measured for 30 mins by fluorescence assay. The gist of the method: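 NS3–4A protease activity read by fluorescence of the internally quenched EDANS/DABCYL peptide after cleavage. Compounds were tested at 25 µM, with telaprevir at 10 µM as the positive control. Activities were normalized. Values are the mean ± standard deviation of triplicate measurements.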

In assay [11] the test system is Hepacivirus hominis. Description: Inhibition of HCV NS3/4A protease activity at 10 uM using Ac-Asp-Glu-Asp-EDANS-Glu-Glu-Abu-L-Lactoyl-Ser-Lys DABCYL-NH2 as substrate measured for 30 mins by fluorescence assay relative to control. The gist of the method:
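Recombinant HCV NS3–4A with full protease activity, incubated with the internally quenched EDANS/DABCYL peptide substrate; cleavage read as the rise in fluorescence. Activities were normalized to control and given as mean ± standard deviation of triplicate measurements.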

On to `O=C1NC(=S)NC(=O)C1=Cc1cn(C(=O)c2ccc3ccccc3c2)c2ccccc12`, for which the catalytic constant (kcat) (in general, the number of substrate molecules converted per active site and unit of time at saturation) in [1] worked out at 65.3 s⁻¹. The Km – broadly, the concentration of substrate that gives half-maximal velocity – in assay [2] worked out at 480 µM. Also, in [3], the inhibition – broadly, the relative decrease from the control value, in per cent – is “Active”. Also, the negative logarithm of the IC50 (pIC50) (as a rule, −log10 of the IC50, conventionally taken in molar units) in [4] is 4.67. Besides, the inhibition entry is “Dose-dependent effect” in assay [5] and 50% in assay [8]. For the same compound, the K in assay [6] stood at 0.018 min⁻¹; in assay [7], 1.81 min⁻¹. In addition, the negative logarithm of the Kd (pKd) (as a rule, the negative decadic logarithm of the Kd, by convention in mol/L) in assay [9] was 8.51. Further, in the assay on Hepacivirus hominis [10], the inhibition result is “inactive”.
On to `COc1ccc2c(c1)c(C=C1C(=O)NC(=S)NC1=O)cn2C(=O)c1ccc2ccccc2c1`, for which the turnover number (kcat) in assay [1] amounted to 73 s⁻¹. Further, the Km in [2] was 1000 µM. The inhibition entry in [3] was “Active”. Besides, in [4], the pIC50 was 4.67. The results for the inhibition entry in assay [5] and in assay [8] were “Dose-dependent effect” and 50%, respectively. For the same compound, the K was 0.021 min⁻¹ in assay [6] and 2.38 min⁻¹ in assay [7]. In addition, in assay [9], the pKd is 8.55. Moreover, the inhibition result in the assay with Hepacivirus hominis [10] was “inactive”.
Consider `COc1ccc2c(c1)c(C=C1C(=O)NC(=S)NC1=O)cn2C(=O)c1cccc2ccccc12`, for which, in assay [1], the kcat was 68.7 s⁻¹. The Michaelis constant (Km) in [2] was found to be 860 µM. Moreover, the inhibition result in assay [3] is “Active”. Further, the pIC50 in assay [4] is 4.63. Moreover, the results for the inhibition result in assay [5] and in assay [8] were “Dose-dependent effect” and 50%, respectively. Further, the K was determined as 0.024 min⁻¹ in [6] and 2.14 min⁻¹ in assay [7]. For the same compound, the negative logarithm of the Kd (pKd) in assay [9] is 8.24. For the same compound, the inhibition entry in the assay on Hepacivirus hominis [10] was “inactive”.
Compound `CCC[C@H](NC(=O)[C@@H]1[C@H]2CCC[C@H]2CN1C(=O)[C@@H](NC(=O)[C@@H](NC(=O)c1cnccn1)C1CCCCC1)C(C)(C)C)C(=O)C(=O)NC1CC1` yielded an inhibition with Hepacivirus hominis [11] of 85%.
With `O=C1NC(=S)NC(=O)C1=Cc1cn(C(=O)c2ccc3ccccc3c2)c2ccc(Cl)cc12`, in assay [3], the inhibition entry was “inactive”.
On the same count and under the same terms, the result for `O=C1NC(=S)NC(=O)C1=Cc1cn(C(=O)c2cccc3ccccc23)c2ccc(Cl)cc12` reads “inactive”.
